Assay [1] has as its target Platelet-activating factor receptor (Mus musculus) (UniProt Q62035). Description: Oral dose required to inhibit PAF-induced mortality (PAF-Antagonistic activity)in mice by 50%. Format: functional. The conditions noted are these: Mus sp. The procedure, abridged:
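Male Swiss mice, 22-26 g, in groups of 10. Compound or saline given po (20 mL/kg) 60 min before C18-PAF 100 µg/kg plus propranolol 1 mg/kg by tail vein. ID50 from percent inhibition of mortality versus controls.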

In assay [2] the target is Platelet-activating factor receptor (Rattus norvegicus) (UniProt P46002). Description: Dose required to inhibit PAF-induced hypotension (PAF-Antagonistic activity) in normotensive rats by 50%. It counts as functional. Put shortly:
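Male Sprague-Dawley rats, 180-220 g, anesthetized with sodium pentobarbital ip. Carotid blood pressure recorded. Compound given iv in saline (1 mL/kg) via femoral vein 3 min before PAF 0.5 µg/kg iv; vehicle controls. ID50 by linear regression of one curve of at least four doses, each the mean % inhibition from two or more experiments.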

Chain of Platelet-activating factor receptor (Rattus norvegicus) (P46002 whole entry): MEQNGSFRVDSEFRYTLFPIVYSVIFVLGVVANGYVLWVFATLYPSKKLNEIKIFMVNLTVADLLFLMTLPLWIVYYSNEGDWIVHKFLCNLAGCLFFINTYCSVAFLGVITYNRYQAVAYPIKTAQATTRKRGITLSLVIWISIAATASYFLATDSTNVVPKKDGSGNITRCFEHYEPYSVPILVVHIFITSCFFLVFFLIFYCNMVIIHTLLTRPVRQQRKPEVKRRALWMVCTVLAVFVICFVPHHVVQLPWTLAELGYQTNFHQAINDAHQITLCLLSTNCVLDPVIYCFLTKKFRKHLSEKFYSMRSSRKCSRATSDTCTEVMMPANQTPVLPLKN
Chain of Platelet-activating factor receptor (Mus musculus) (Q62035 whole entry): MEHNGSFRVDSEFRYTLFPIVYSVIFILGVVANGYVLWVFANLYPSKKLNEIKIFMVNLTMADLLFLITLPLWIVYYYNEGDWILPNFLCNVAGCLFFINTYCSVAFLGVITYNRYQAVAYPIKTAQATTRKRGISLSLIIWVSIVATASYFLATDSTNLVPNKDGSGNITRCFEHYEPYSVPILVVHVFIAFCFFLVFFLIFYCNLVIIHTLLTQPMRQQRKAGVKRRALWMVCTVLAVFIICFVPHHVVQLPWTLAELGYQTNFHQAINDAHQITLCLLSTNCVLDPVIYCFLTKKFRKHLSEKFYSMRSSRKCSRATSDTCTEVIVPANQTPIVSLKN

On to `N#CC1(Nc2cccnc2)CCN(C(=O)CNC(c2ccccc2)c2ccccc2)CC1`, for which the ID50 stood at 15 mg/kg in assay [1] and 0.096 mg/kg in assay [2].
For `CN(CC(=O)N1CCN(C(C#N)c2cccnc2)CC1)C(c1ccccc1)c1ccccc1` (stereo unspecified) the same measures were 4.6 mg/kg and 0.33 mg/kg.
For `N#CC(c1cccnc1)N1CCN(C(=O)Cc2cccc3ccccc23)CC1` (stereo unspecified) the same measures were over 50 mg/kg and 1.3 mg/kg.
Take `N#CC(c1cccnc1)N1CCN(C(=O)CNc2cccc3ccccc23)CC1` (stereo unspecified): in assay [2], the ID50 amounted to 2.5 mg/kg.
As for `N#CC(c1cccnc1)N1CCN(C(=O)OCC(c2ccccc2)c2ccccc2)CC1` (stereo unspecified), the results for the ID50 in assay [1] and in assay [2] were over 30 mg/kg and 0.078 mg/kg, respectively.
In assay [2], `N#CC(c1cccnc1)N1CCN(CCNC(=O)CC(c2ccccc2)c2ccccc2)CC1` (stereo unspecified) had an ID50 of 2.2 mg/kg.
For `N#CC(c1cccnc1)N1CCN(C(=O)Cc2ccccc2)CC1` (stereo unspecified), the results for the ID50 in assay [1] and in assay [2] were 50 mg/kg and 1.5 mg/kg, respectively.
Turning to `N#CC(c1cccnc1)N1CCN(C(=O)/C(=C/c2ccccc2)c2ccccc2)CC1` (stereo unspecified), the ID50 in assay [1] was over 20 mg/kg; in assay [2], 0.17 mg/kg.
The corresponding values for `N#CC1(Nc2cccnc2)CCN(C(=O)CC(c2ccccc2)c2ccccc2)CC1` are 12 mg/kg and 0.04 mg/kg.
On to `N#CC(c1cccnc1)N1CCN(C(=O)CCNC(c2ccccc2)c2ccccc2)CC1` (stereo unspecified), for which the ID50 in assay [1] is 5.4 mg/kg; in assay [2] it was 0.025 mg/kg.
For `N#CC(c1cccnc1)C1CCN(C(=O)C(c2ccccc2)c2ccccc2)CC1` (stereo unspecified) the same measures were 14 mg/kg and 0.023 mg/kg.
The corresponding values for `N#CC(c1cccnc1)N1CCN(C(=O)CNCCC(c2ccccc2)c2ccccc2)CC1` (stereo unspecified) are 14 mg/kg and 0.21 mg/kg.
For `CCCCCCCC(=O)N1CCN(C(C#N)c2cccnc2)CC1` (stereo unspecified) the same measures were 100 mg/kg and 1.2 mg/kg.
Turning to `N#CC(c1cccnc1)N1CCN(C(=O)C(Cc2ccccc2)Cc2ccccc2)CC1` (stereo unspecified), the figures for the ID50 in assay [1] and in assay [2] were 100 mg/kg and 0.68 mg/kg, respectively.
Regarding `COc1cc(C(=O)N2CCN(Cc3cccnc3)CC2)cc(OC)c1OC`, the ID50 was over 100 mg/kg in assay [1] and over 5 mg/kg in assay [2].
In assay [2], `Cn1ccc(C(C#N)N2CCN(C(=O)CC(c3ccccc3)c3ccccc3)CC2)c1` (stereo unspecified) came in with an ID50 of 4.2 mg/kg.
On to `N#CC(c1cccnc1)N1CCN(C(=O)CNC(Cc2ccccc2)c2ccccc2)CC1` (stereo unspecified), for which the ID50 in assay [1] was over 10 mg/kg; in assay [2] it was 0.38 mg/kg.
For `COc1cc(C(=O)N2CCN(C(=S)c3cccnc3)CC2)cc(OC)c1OC` the same measures were 100 mg/kg and over 5 mg/kg.
For `N#CC(c1cccnc1)N1CCN(C(=O)C=C(c2ccccc2)c2ccccc2)CC1` (stereo unspecified) the same measures were 50 mg/kg and 0.049 mg/kg.
The corresponding values for `N#CC(c1cncs1)N1CCN(C(=O)CC(c2ccccc2)c2ccccc2)CC1` (stereo unspecified) are 25 mg/kg and 0.75 mg/kg.
Turning to `N#CC(c1cccnc1)N1CCN(C(=O)C(Cc2ccccc2)c2ccccc2)CC1` (stereo unspecified), the ID50 is over 50 mg/kg in assay [1] and 0.12 mg/kg in assay [2].
The corresponding values for `O=C(CC(c1ccccc1)c1ccccc1)N1CCN(Cc2cccnc2)CC1` are 35 mg/kg and 0.48 mg/kg.
For `N#CC(c1cccc([N+](=O)[O-])c1)N1CCN(C(=O)CC(c2ccccc2)c2ccccc2)CC1` (stereo unspecified) the same measures were over 30 mg/kg and over 5 mg/kg.
The corresponding values for `COc1cc(C(=O)N2CCN(C(C#N)c3cccnc3)CC2)cc(OC)c1OC` (stereo unspecified) are over 100 mg/kg and 4.4 mg/kg.
For `N#CC(c1cccnc1)C1CCN(C(=O)CNC(c2ccccc2)c2ccccc2)CC1` (stereo unspecified), the figures for the ID50 in assay [1] and in assay [2] were 2.6 mg/kg and 0.03 mg/kg, respectively.
As to `CN(CCCc1ccccc1)CC(=O)N1CCN(C(C#N)c2cccnc2)CC1` (stereo unspecified), the ID50 in assay [2] is over 5 mg/kg.
For the compound `N#CC(c1cccnc1)N1CCN(CC(=O)NCCC(c2ccccc2)c2ccccc2)CC1` (stereo unspecified), the ID50 in assay [1] was over 30 mg/kg; in assay [2] it was 3 mg/kg.
As to `CN(CC(=O)N1CCN(C(C#N)c2cccnc2)CC1)c1ccccc1` (stereo unspecified), the ID50 in assay [2] amounted to 2.2 mg/kg.
Turning to `N#CC(c1cccnc1)N1CCN(C(=O)/C=C/c2ccccc2)CC1` (stereo unspecified), the ID50 in assay [1] was determined as 100 mg/kg; in assay [2], 0.24 mg/kg.
Take `N#CC(CN1CCN(C(=O)C(c2ccccc2)c2ccccc2)CC1)c1cccnc1` (stereo unspecified): in assay [2], the ID50 was over 5 mg/kg.
With `N#CC(=C1CCN(C(=O)CC(c2ccccc2)c2ccccc2)CC1)c1cccnc1`, the results for the ID50 in assay [1] and in assay [2] were 30 mg/kg and 0.42 mg/kg, respectively.
For `N#Cc1cccc(C(C#N)N2CCN(C(=O)CC(c3ccccc3)c3ccccc3)CC2)c1` (stereo unspecified) the same measures were over 30 mg/kg and over 5 mg/kg.
On to `CC(C)(C)C(=O)N1CCN(C(C#N)c2cccnc2)CC1` (stereo unspecified), for which, in assay [2], the ID50 was over 5 mg/kg.
As to `N#CC(c1cccnc1)N1CCN(C(=O)CC(O)(c2ccccc2)c2ccccc2)CC1` (stereo unspecified), the ID50 in assay [1] was determined as 4.7 mg/kg; in assay [2] it was 0.061 mg/kg.
For `CC(c1cccnc1)N1CCN(C(=O)C(c2ccccc2)c2ccccc2)CC1` (stereo unspecified) the same measures were 100 mg/kg and 3.6 mg/kg.
For `N#CC(c1ccncc1)N1CCN(C(=O)CC(c2ccccc2)c2ccccc2)CC1` (stereo unspecified) the same measures were 7.3 mg/kg and 0.041 mg/kg.
The corresponding values for `N#CC(c1cccnc1)N1CCN(C(=S)C(c2ccccc2)c2ccccc2)CC1` (stereo unspecified) are over 50 mg/kg and 0.45 mg/kg.
Regarding `N#CC(c1cccnc1)N1CCC(OC(=O)CC(c2ccccc2)c2ccccc2)CC1` (stereo unspecified), the ID50 in assay [2] was over 5 mg/kg.
On to `N#CC(c1cccnc1)N1CCN(C(=O)CN(Cc2ccccc2)c2ccccc2)CC1` (stereo unspecified), for which the figures for the ID50 in assay [1] and in assay [2] were over 30 mg/kg and 0.42 mg/kg, respectively.
For `N#CC(c1cccnc1)N1CCN(C(=O)CNCc2ccccc2)CC1` (stereo unspecified) the same measures were 50 mg/kg and 0.8 mg/kg.
The corresponding values for `N#CC(c1cccnc1)N1CCN(C(=O)CC(c2ccccc2)c2ccccc2)CC1` (stereo unspecified) are 12 mg/kg and 0.013 mg/kg.
Take `COc1cc(CCC(=O)N2CCN(C(=O)c3cc(OC)c(OC)c(OC)c3)CC2)cc(OC)c1OC`: the ID50 in assay [2] was over 5 mg/kg.
Take `N#CC(c1ccncc1)N1CCN(C(=O)CCNC(c2ccccc2)c2ccccc2)CC1` (stereo unspecified): the ID50 was 3.2 mg/kg in assay [1] and 0.037 mg/kg in assay [2].
`N#CC(c1cccnc1)N1CCN(C(=O)C(CCc2ccccc2)c2ccccc2)CC1` (stereo unspecified) registered an ID50 in assay [2] of 0.73 mg/kg.
Consider `Cc1nnc2n1-c1sc(CCC(=O)N3CCOCC3)cc1C(c1ccccc1Cl)=NC2`, for which the results for the ID50 in assay [1] and in assay [2] were 0.97 mg/kg and 0.17 mg/kg, respectively.
For `N#CC(c1cccnc1)N1CCN(C(=O)C(c2ccccc2)c2ccccc2)CC1` (stereo unspecified) the same measures were 12 mg/kg and 0.11 mg/kg.
Take `COc1cc(CC(=O)N2CCN(C(C#N)c3cccnc3)CC2)cc(OC)c1OC` (stereo unspecified): the ID50 is over 50 mg/kg in assay [1] and 2.5 mg/kg in assay [2].
In assay [2], `N#CC(c1cccnc1)N1CCN(C(=O)c2ccccc2)CC1` (stereo unspecified) gave an ID50 of over 5 mg/kg.
As for `N#CC(c1cccc(C(F)(F)F)c1)N1CCN(C(=O)CC(c2ccccc2)c2ccccc2)CC1` (stereo unspecified), the ID50 was over 30 mg/kg in assay [1] and over 5 mg/kg in assay [2].
Compound `O=C(C(c1ccccc1)c1ccccc1)N1CCN(Cc2cccnc2)CC1` displayed an ID50 in assay [2] of 2.7 mg/kg.
`N#CC(c1cccnc1)N1CCN(C(=O)CNc2ccccc2)CC1` (stereo unspecified): the results for the ID50 in assay [1] and in assay [2] were 28 mg/kg and 0.49 mg/kg, respectively.
For `CC(C(=O)N1CCN(C(C#N)c2cccnc2)CC1)c1ccccc1` (stereo unspecified) the same measures were over 50 mg/kg and 0.26 mg/kg.
The corresponding values for `N#CC(c1cccnc1)N1CCN(C(=O)CN(Cc2ccccc2)Cc2ccccc2)CC1` (stereo unspecified) are over 10 mg/kg and 1.7 mg/kg.
As to `NC(=O)C(c1cccnc1)N1CCN(C(=O)C(c2ccccc2)c2ccccc2)CC1` (stereo unspecified), the ID50 in assay [2] was over 5 mg/kg.
For the compound `N#CC(c1cccnc1)N1CCN(C(=O)CNC(c2ccccc2)c2ccccc2)CC1` (stereo unspecified), the ID50 in assay [1] worked out at 5.9 mg/kg; in assay [2], 0.023 mg/kg.
The compound `O=C(c1cccnc1)N1CCN(C(=O)C(c2ccccc2)c2ccccc2)CC1` returned an ID50 in assay [2] of over 5 mg/kg.
On to `N#CC(c1ccncc1)N1CCN(C(=O)CNC(=O)C(c2ccccc2)c2ccccc2)CC1` (stereo unspecified), for which the ID50 in assay [1] is over 20 mg/kg; in assay [2], 0.47 mg/kg.
The corresponding values for `N#CC(c1cccnc1)N1CCN(C(=O)CNCCCc2ccccc2)CC1` (stereo unspecified) are 50 mg/kg and 1.3 mg/kg.
For `N#CC(c1cccnc1)N1CCN(C(=O)NC(c2ccccc2)c2ccccc2)CC1` (stereo unspecified) the same measures were 30 mg/kg and 0.29 mg/kg.
The corresponding values for `N#CC(c1cccnc1)N1CCN(C(=O)CCc2ccccc2)CC1` (stereo unspecified) are 44 mg/kg and 1.2 mg/kg.
For `O=C(CC(c1ccccc1)c1ccccc1)N1CCC(Nc2cccnc2)CC1`, the ID50 in assay [2] turned out to be 2.4 mg/kg.
On to `CC(NCC(=O)N1CCN(C(C#N)c2cccnc2)CC1)c1ccccc1` (stereo unspecified), for which the figures for the ID50 in assay [1] and in assay [2] were 18 mg/kg and 0.39 mg/kg, respectively.
For `COc1cc(C(=O)N2CCN(C(=O)c3cccnc3)CC2)cc(OC)c1OC` the same measures were over 100 mg/kg and over 5 mg/kg.
In turn, `CCCCCCCCCCCCCCCC(=O)N1CCN(C(C#N)c2cccnc2)CC1` (stereo unspecified) yielded an ID50 in assay [2] of over 5 mg/kg.
With `N#CC(c1cccnc1)N1CCN(CCNC(=O)C(c2ccccc2)c2ccccc2)CC1` (stereo unspecified), the ID50 in assay [1] is 50 mg/kg; in assay [2] it was 0.29 mg/kg.
For `CCCCC(=O)N1CCN(C(C#N)c2cccnc2)CC1` (stereo unspecified) the same measures were over 50 mg/kg and 4.3 mg/kg.
For `COc1cc(C(=O)N2CCN(C(=O)c3cc(OC)c(OC)c(OC)c3)CC2)cc(OC)c1OC` the same measures were over 100 mg/kg and 4.7 mg/kg.
Turning to `O=C(C(c1ccccc1)c1ccccc1)N1CC[N+]([O-])(Cc2cccnc2)CC1`, in assay [2], the ID50 is over 5 mg/kg.
On the same count and under the same terms, the same measure for `COc1cc(C(=O)N2CCN(C(C#N)c3ccccn3)CC2)cc(OC)c1OC` (stereo unspecified): over 5 mg/kg; for `Cn1cc(C(C#N)N2CCN(C(=O)CC(c3ccccc3)c3ccccc3)CC2)c2ccccc21` (stereo unspecified): over 5 mg/kg.

The record behind these values is ChEMBL document CHEMBL1125344, “(Pyridylcyanomethyl)piperazines as orally active PAF antagonists” (J Med Chem, 1992).
